# Data reported in ChEMBL document CHEMBL5038608, “Design, synthesis, and biological evaluation of novel pyrrolidinone small-molecule Formyl peptide receptor 2 agonists” (Eur J Med Chem, 2021).
# The source made the active and inactive calls. The rule behind the calls is not given here.
# Key:
# [1] = molecular target: T1, N-formyl peptide receptor 2 (Homo sapiens) (UniProt P25090); assay: Agonist activity at FPRL1 (unknown origin) expressed in CHO-K1 cells assessed as increase in calcium mobilization […] incubated for 2.5 hrs by cellular based FLIPR assay; assay type: functional, cell-based
# T1 sequence (whole entry): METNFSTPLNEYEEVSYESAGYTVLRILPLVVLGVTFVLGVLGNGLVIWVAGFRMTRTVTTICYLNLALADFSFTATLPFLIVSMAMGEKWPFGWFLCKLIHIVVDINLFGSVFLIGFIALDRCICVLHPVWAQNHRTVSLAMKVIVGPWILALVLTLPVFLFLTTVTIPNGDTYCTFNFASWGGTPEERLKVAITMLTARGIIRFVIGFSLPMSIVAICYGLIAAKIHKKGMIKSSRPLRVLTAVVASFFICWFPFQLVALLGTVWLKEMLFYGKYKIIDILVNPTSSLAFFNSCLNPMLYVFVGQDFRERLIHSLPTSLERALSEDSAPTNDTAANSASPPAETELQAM
# Procedure, shortened: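 CHO-K1 cells overexpressing human FPR2 (PathHunter FPRL1 line), plated at 20,000/well in F-12 with 10% FBS and held 1 h RT, then overnight at 37 °C. Calcium 6 dye loaded 2 h at 37 °C, then 30 min RT in the dark. Compounds were half-log serially diluted from 10 mM stocks in HBSS with 20 mM HEPES. Cytosolic Ca2+ rise read on FLIPR Tetra.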
# [2] = molecular target: T1, N-formyl peptide receptor 2 (Homo sapiens); assay: Agonist activity at FPRL1 (unknown origin) expressed in CHO-K1 cells assessed as stimulation of beta-arrestin recruitment […] incubated for 150 mins by beta-galactosidase based PathHunter assay; assay type: functional, cell-based
# Procedure, shortened: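 PathHunter CHO-K1 FPRL1 cells carry complementing β-galactosidase fragments. Plated at 5000/well, held 1 h RT, then overnight at 37 °C. Compounds were half-log serially diluted from 10 mM stocks in PBS. Stimulation 150 min at 37 °C; W-peptide (WKYMVm, 100 nM) was the high control. Detection reagent added for 60 min RT in the dark, with chemiluminescence read-out.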
# [3] = Kinetic solubility of compound in PBS at pH 7.4 by UV-VIS absorption spectrophotometry analysis; assay type: physicochemical; conditions: for solubility kinetic: PBS, read-out: Kinetic_solubility; for Kinetic_solubility: buffer
# Procedure, shortened: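 A 10 mM DMSO stock was diluted into PBS pH 7.4 at a target of 200 µM (final PBS:DMSO 98:2), in triplicate. Agitated 500 rpm for 90 min, then filtered. Filtrate diluted to PBS:DMSO 80:20 and its UV absorbance compared against a 200–6.75 µM standard series to give the concentration remaining in solution.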
# [4] = Distribution coefficient, logD of compound at pH 7.4 by shake flask method based LC-MS/MS analysis; assay type: physicochemical; conditions: octanol/water
# Procedure, shortened: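 Shake-flask method: compound diluted from 10 mM DMSO stock into equal volumes of octanol and PBS, final concentration 100 µM. Shaken 12 h, then centrifuged. Both layers analysed in triplicate by LC-MS/MS (MRM, C8 UPLC). LogD = log10 of the octanol/buffer peak-area ratio.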
# [5] = Microsomal stability in human liver microsomes assessed as half life at 1 uM preincubated for 5 mins followed by NADPH regenerating system addition measured after 30 mins by LC-MS/MS analysis; assay type: ADME, Microsome; conditions: t1/2, time 35 min
# Procedure, shortened: (§1)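 Human or mouse liver microsomes (0.2 mg/mL protein) with compound at 1 µM final, pre-incubated 5 min at 37 °C. Reaction started with NADPH generating solution and agitated at 37 °C, with samples quenched up to 30 min. Centrifuged; supernatant analysed in triplicate by LC-MS.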
# [6] = Microsomal stability in mouse liver microsomes assessed as half life at 1 uM preincubated for 5 mins followed by NADPH regenerating system addition measured after 30 mins by LC-MS/MS analysis; assay type: ADME, Microsome; conditions: t1/2, time 35 min; procedure, shortened: as §1
# [7] = molecular target: T2, N-formyl peptide receptor 2 (Homo sapiens, UniProt P25090); assay: Agonist activity at FPRL1 (unknown origin) expressed in CHO-K1 cells assessed as increase in calcium mobilization incubated for 2.5 hrs by cellular based FLIPR assay; assay type: functional, cell-based
# T2 sequence (P25090 whole entry): T1 sequence (whole entry)
# Procedure, shortened: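 CHO-K1 cells overexpressing hFPR2, plated at 20,000 cells/well in F-12 with 10% FBS and held overnight at 37 °C. Loaded with FLIPR Calcium 6 dye for 2 h at 37 °C, then 30 min at RT in the dark. Compounds were half-log serially diluted from 10 mM stocks in HBSS/20 mM HEPES. Cytosolic Ca2+ rise read on FLIPR Tetra. WKYMVm served as control.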
# [8] = molecular target: T2, N-formyl peptide receptor 2; assay: Agonist activity at FPRL1 (unknown origin) expressed in CHO-K1 cells assessed as stimulation of beta-arrestin recruitment incubated for 150 mins by beta-galactosidase based PathHunter assay; assay type: functional, cell-based
# Procedure, shortened: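 PathHunter CHO-K1 FPRL1 cells expressing β-gal enzyme-fragment complementation, 5000 cells/well, held overnight at 37 °C. Stimulated with half-log serial dilutions of compounds (10 mM stocks in PBS) for 150 min at 37 °C. High control was WKYMVm at 100 nM. Detection reagent added for 60 min at RT in the dark, then chemiluminescence read.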
# [9] = filed as agonist, time 0.067 hrs, in the assay text read “measured for 240 s” for “incubated for 2.5 hrs”
"Emax [1, 9] [%]",Emax ([2]; filed as agonist) [%],solubility kinetic [3] [µM],logD ([4]; read-out: logD),half-life at 1 µM [5] [h],half-life at 1 µM [6] [h],EC50 ([7]; read-out: EC50) [nM],EC50 ([8]; read-out: EC50) [nM],EC50 ([8]; cho-k1),Emax [2],Kinetic_solubility [3] [µM],logD [4],EC50 ([7]; cho-k1),Emax ([1]; time 2.5 hrs),Compound
84,99,,,,,,,,,,,,,O=C(Nc1ccc(Br)cc1)NC1CCN(C2CCN(Cc3ccccc3)C2)C1=O (stereo in doubt; 18) [listing 1 of 2 here]
99,93,192,2.5,3.78,2.02,250,2250,,,,,,,O=C(Nc1ccc(Br)cc1)NC1CCN(CC2CCN(Cc3ccccc3)CC2)C1=O (centres undefined)
123,,,2.7,1.42,2.87,15000,,Not Active,inactive,,,,,N#Cc1ccc(NC(=O)NC2CCN(c3ccccc3F)C2=O)cc1 (centres undefined)
42,93,61,4.6,4.17,0.522,730,6300,,,,,,,CC(C)(C)OC(=O)N1CCC(N2CCC(NC(=O)Nc3ccc(Br)cc3)C2=O)CC1 (centres undefined)
,,,,,,2700,1370,,,210,3.3,,,O=C(Nc1ccc(Br)cc1)NC1CCN(C2CCN(Cc3ccccc3)C2)C1=O (stereo in doubt; 17) [listing 1 of 2 here]
,,,,,,,,Not Active,inactive,,,Not Active,inactive,CCc1ccc(C(C)NC(=O)NC2CCN(c3cnn(C)c3)C2=O)cc1 (centres undefined)
67,103,222,> 4,1.88,1.87,410,2350,,,,,,,CC(C)(C)OC(=O)N1CC(N2CCC(NC(=O)Nc3ccc(Br)cc3)C2=O)C1 (centres undefined)
,,207,3,0.933,0.6,370,700,,,,,,,O=C(Nc1ccc(Br)cc1)NC1CCN(C2CCN(Cc3ccccc3)C2)C1=O (stereo in doubt; 18) [listing 2 of 2 here]
68,100,234,0.3,,,230,1030,,,,,,,O=C(Nc1ccc(Br)cc1)NC1CCN(C2CCNCC2)C1=O (centres undefined)
,,,> 4,3.48,1.78,,,Not Active,inactive,,,Not Active,inactive,O=C(Nc1ccc(Br)cc1)NC1CCN(c2cnn(-c3ccccc3)c2)C1=O (centres undefined)
,,,2.1,9.73,,,,Not Active,inactive,,,Not Active,inactive,Cn1cc(N2CCC(NC(=O)NCc3cc(F)cc(F)c3)C2=O)cn1 (centres undefined)
,103,3,4.3,11,,,3760,,,,,Not Active,inactive,O=C(Nc1ccc(Br)cc1)NC1CCN(c2cnn(-c3ccncc3)c2)C1=O (centres undefined)
,,,1,,,,,Not Active,inactive,,,Not Active,inactive,CC1CC(NC(=O)NCc2nccn2C)C(=O)N1c1ccccc1 (centres undefined)
86,92,53,> 4,0.317,0.317,400,2160,,,,,,,CC(C)(C)OC(=O)N1CCC(CN2CCC(NC(=O)Nc3ccc(Br)cc3)C2=O)CC1 (centres undefined)
150,95,57,4.6,3.15,0.633,280,400,,,,,,,Cc1nn(-c2ccccc2)c(C)c1N1CCC(NC(=O)Nc2ccc(Br)cc2)C1=O (centres undefined)
76,96,152,3.5,1.87,1.17,350,2870,,,,,,,O=C(Nc1ccc(Br)cc1)NC1CCN(C2CCN(Cc3ccccc3)CC2)C1=O (centres undefined)
,,,4.1,,0.5,60,550,,,54,,,,CC(C)(C)OC(=O)N1CCC[C@H](N2CCC(NC(=O)Nc3ccc(Br)cc3)C2=O)C1 (stereo in doubt; 20) [listing 1 of 2 here]
,,,1.99,5.48,5.95,,,Not Active,inactive,,,Not Active,inactive,COc1ccc(CNC(=O)NC2CCN(c3ccccc3)C2=O)cc1 (centres undefined)
128,100,,,,,,,,,,,,,O=C(Nc1ccc(Br)cc1)NC1CCN(C2CCN(Cc3ccccc3)C2)C1=O (stereo in doubt; 17) [listing 2 of 2 here]
,,75,4.4,2.8,2.12,,,Not Active,inactive,,,Not Active,inactive,O=C(Nc1ccc(Br)cc1)NC1CCN(Cc2ccccc2)C1=O (centres undefined)
71,89,,,,,,,,,,,,,CC(C)(C)OC(=O)N1CCC[C@H](N2CCC(NC(=O)Nc3ccc(Br)cc3)C2=O)C1 (stereo in doubt; 19) [listing 1 of 2 here]
,,,2,6.83,,,,Not Active,inactive,,,Not Active,inactive,CC(NC(=O)NC1CCN(c2ccccc2)C1=O)c1ccncc1 (centres undefined)
,,,> 4,> 6.67,0.55,1970,510,,,,,,,O=C(Nc1ccc(Br)cc1)NC1CCN(c2ccc(F)cc2)C1=O (centres undefined)
,96,,3.9,0.95,0.733,8,385,,,,,,,O=C(Nc1ccc(Br)cc1)NC1CCN(C2CCN(c3ncccn3)CC2)C1=O (centres undefined)
,,,2.8,8.42,2.52,,,Not Active,inactive,,,Not Active,inactive,CC(NC(=O)NC1CC(C)N(c2ccccc2)C1=O)c1ccncc1 (centres undefined)
84,102,227,0.8,6.35,2.33,270,3290,,,,,,,O=C(Nc1ccc(Br)cc1)NC1CCN(CC2CCNCC2)C1=O (centres undefined)
,,71,,,,130,1380,,,,> 4,,,CC(C)(C)OC(=O)N1CCC[C@H](N2CCC(NC(=O)Nc3ccc(Br)cc3)C2=O)C1 (stereo in doubt; 19) [listing 2 of 2 here]
73,86,,,,,,,,,,,,,CC(C)(C)OC(=O)N1CCC[C@H](N2CCC(NC(=O)Nc3ccc(Br)cc3)C2=O)C1 (stereo in doubt; 20) [listing 2 of 2 here]
